# miR-122 sensor – miR-122 inhibition in Huh7 cells; Huh7 miR-122 Renilla luciferase sensor, 48 h; neutral wells = 0, positive control = 100; activation (reporter increase), % at 12.5 µM; 0.3% of 340,000 active;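 active means mean replicate activation score at least 90 and every replicate individually at or above 90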;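 further: higher luciferase means less miR-122 activity so hits act as miR-122 inhibitors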
# ARNT-TACC3 inh – ARNT/TACC3 interaction disruption; Q9Y6A5; AlphaScreen His-ARNT PAS-B/GST-TACC3 binding, luminescence; TACC3 fragment carries E629A point mutation; inhibition, % at 9.99 µM; 0.66% of 390,000 active;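 active means mean inhibition of replicates at least 50% and at least half of replicates each reaching 50%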;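 further: 0% = complete ARNT plus TACC3 wells and 100% = ARNT alone without TACC3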
# CAL PDZ FP-1 – blocks peptide binding to the human CAL PDZ domain; Q9HD26; purified CAL PDZ, TMR-peptide fluorescence polarization, 1 h; inhibition, % at 24.9 µM; 0.92% of 300,000 active;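 active means mean inhibition of at least 30% with at least half of replicates also reaching 30%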;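 further: 0% = DMSO neutral control and 100% = excess unlabeled competitor peptide PRC23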
# F508del corr – correctors of CFTR F508del function in bronchial epithelial cells; activity (quench increase), % at 7.58 µM; 0.36% of 350,000 active; AID 720511; CFBE cells, YFP halide quenching; stimulated with forskolin plus potentiator P3; % fluorescence drop versus neutral controls;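 active means mean added fluorescence quench of at least 8% versus neutral control, with both replicates also reaching 8%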;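 further: cells transiently co-express mutant CFTR-F508del with the halide-sensitive YFP; corrector assay measuring rescue of mutant channel to the surface after 24 h compound exposure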
# CAL PDZ FP-2 – human CAL PDZ-peptide interaction inhibition | inhibition, % at 20 µM | 0.02% of 330,000 active | purified CAL PDZ, TMR-peptide fluorescence polarization, 1 h | Q9HD26;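 active means highest replicate inhibition of at least 40%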;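 further: plate controls were DMSO neutral control wells for no effect and unlabeled competitor peptide control wells for full effect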
#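 Material – purified CerCALP PDZ construct · Detection – FP readout, S and P plane fluorescence · Measure – percent inhibition from loss of millipolarization · Controls – unlabelled peptide for full inhibition, DMSO wells as neutral · Probe or stimulus – TMR-labelled reporter peptide T*-PRC34 bound in PDZ groove · Times – 1 h at RT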
# PGC1a acetyl inh – lowers PGC1a acetylation signal in U2OS cells; AlphaScreen anti-acetyl-lysine; with virally co-expressed GCN5 acetyltransferase; inhibition, % at 15.6 µM; 0.17% of 350,000 active;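 active means every replicate shows inhibition of at least 40%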;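 further: 0% = neutral control wells and 100% = positive control wells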
# Active calls of the source: *; . = not tested or not shown; [ ] = dose if it differs, or a comment. Rows were chosen to be rich in hits. Some 1.7% of all compounds tested hit in one or more screens of this group.
SMILES,miR-122 sensor,ARNT-TACC3 inh,CAL PDZ FP-1,F508del corr,CAL PDZ FP-2,PGC1a acetyl inh
COC(=O)C[C@H]1C[C@@H]2c3cc(N(C)C)ccc3O[C@@H]2[C@@H](CO)O1,4.6[16.7 µM],45.1*,.,-0.8,.,5.0
COc1ccc(C(=O)c2cc([N+](=O)[O-])ccc2N2CCOCC2)cc1,.,8.1,-2.1,10.8*,-0.6,.
Cc1ccc(S(=O)(=O)Nc2ccc3c(c2)C(=O)N([C@@H](C)CO)C[C@@H](C)[C@H](CN(C)S(=O)(=O)c2cccs2)O3)cc1,-1.7[16.7 µM],-4.8,.,-1.2,.,-1.4
CCCCNC(=O)N(O)C1N(/N=C/c2ccco2)C(=S)SC1(C)C (stereo unspecified),.,0.8,2.5,-0.7,1.0,.
C[C@@H]1CN([C@@H](C)CO)C(=O)c2cc(NC(=O)Nc3ccc(F)cc3)ccc2O[C@@H](C)CCCCO[C@H]1CN(C)S(=O)(=O)c1ccccc1,22.5[16.7 µM],.,.,-3.5,.,-6.6
O=C(NC1CCCCC1c1ccccc1)c1ccccc1 (stereo unspecified),.,4.5,-0.6,1.1,0.7,.
C#Cc1ccc(C(=O)Nc2ccc(N3CCC(C)CC3)c(C(N)=O)c2)cc1,.,0.9,.,16.0*,-0.4,5.9
COc1ccc(C2CC(c3ccc(Cl)cc3)Nc3nc(NC(=O)c4ccco4)nn32)cc1 (stereo unspecified),-2.7,-1.7,-2.7,.,-0.6,1.6
COCC(=O)N1[C@H](CO)[C@@H](c2ccccc2)[C@@H]1CNC(=O)c1ccccn1,33.3[16.7 µM],2.1,.,-1.7,.,11.2
Cn1c(C(=O)N2CCN(c3ccccc3)CC2)cc2cc(Cl)ccc21,-1.3,-22.4,74.1*,0.3,-0.7,.
CCCCn1c(SCC(=O)NCc2ccc3c(c2)OCO3)nnc1C(CC)N(C)C (stereo unspecified),1.0,-0.9,-6.4,2.1,-0.8,43.7*
CN(C)CCn1c2ccccc2c2nc3ccc([N+](=O)[O-])cc3cc21,-15.9,.,.,13.5*,.,-4.3
COc1ccccc1C(NC(C)=O)c1cc(Cl)c2cccnc2c1O (stereo unspecified),-11.9,7.4,8.7,1.3,.,46.0*
CC(C)NC(=O)N(C)C[C@H]1Oc2ccc(NS(=O)(=O)c3ccccc3)cc2CC(=O)N([C@@H](C)CO)C[C@@H]1C,6.1[16.7 µM],.,.,-1.7,.,9.4
CC(=NNC(=S)N1CCN(c2ccccn2)CC1)c1ccccn1,-0.4,22.4,0.2,-3.1,-0.1,-6.6
C[C@H](CO)N1C[C@H](C)[C@@H](CN(C)CC2CC2)Oc2ccc(NC(=O)Nc3ccc(F)cc3)cc2CC1=O,-1.9[16.7 µM],29.0,.,1.9,.,3.1
O=C(CSc1nc2ncccc2[nH]1)NCc1ccco1,-0.8,2.4,58.6*,0.6,-0.8,0.0
COc1ccc(NC(=O)Nc2c[nH]c(=O)[nH]c2=O)cc1,-1.4,-0.1,58.5*,0.7,-0.7,10.0
Cc1c(Cl)cccc1-c1ccc(CNCc2ccccn2)o1,.,63.7*,-6.0,-2.7,1.0,.
O=C(NC(=S)Nc1ccc(-c2ccccc2)cc1)c1ccccc1,-7.2,-3.6,-4.3,10.2*,1.2,2.1
O=C(C[C@@H]1CC[C@@H](NC(=O)CN2CCOCC2)[C@H](CO)O1)NCCc1ccncc1,2.3[16.7 µM],18.2,.,1.8,.,-5.7
COc1cc(C(=O)NCC(=O)OCC(=O)c2ccc[nH]2)cc(OC)c1OC,-5.4,-15.5,61.0*,.,-0.5,4.9
CCOC(=O)C1(Cc2cccc(Cl)c2)CCCN(C(=O)c2cn[nH]c2)C1 (stereo unspecified),.,2.1,5.0,4.5,-2.0,-11.0
C[C@@H]1CN([C@@H](C)CO)C(=O)c2cc(-c3ccccc3F)cnc2O[C@@H]1CN(C)C(=O)C1CC1,0.8[16.7 µM],3.2,.,-0.1,.,-3.2
CN(CC(=O)NCc1ccc(F)cc1)CC(=O)Nc1ccc(Cl)c(C(F)(F)F)c1,-7.4,.,.,0.9,0.1,.
O=C(C[C@@H]1CC[C@@H](NC(=O)Nc2cccc(F)c2)[C@H](CO)O1)NCC1CC1,-19.0[16.7 µM],6.4,.,2.2,.,1.0
CC1(C)CC(=O)C=C(NCc2ccco2)C1,-1.8,-14.0,17.0,.,-0.4,40.3*
S=C(Nc1ccc2nsnc2c1)N1CCCCC1,.,29.3*,-1.1,-0.3,-0.1,.
C[C@H](CO)N1C[C@H](C)[C@H](CN(C)C(=O)NC2CCCCC2)Oc2ncc(-c3cc4ccccc4o3)cc2C1=O,-2.8[16.7 µM],5.6,.,8.7*,.,-3.8
O=[N+]([O-])c1cc(CN2CCCC2)c2cccnc2c1O,.,77.2*,-2.4,.,-0.1,.
